Source: PubChem (Johns Hopkins Ion Channel Center)
MrgX1 allo act: allosterically activates human MrgX1 receptor signaling; Q96LB2; MrgX1-HEK293, Fluo-4 calcium flux, FDSS; hits give high values; B-score at 10 µM; 310,000 tested, 0.63% active; AID 588675;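 active = plate-corrected calcium response at least 3 library SD above typical, normal starting fluorescence, not activating the receptor alone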;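 also: compound read alongside a low EC10 to EC30 dose of BAM8-22 agonist; peak minus trough fluorescence over baseline measured at the second addition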
Target sequence (Q96LB2 whole entry, looked up): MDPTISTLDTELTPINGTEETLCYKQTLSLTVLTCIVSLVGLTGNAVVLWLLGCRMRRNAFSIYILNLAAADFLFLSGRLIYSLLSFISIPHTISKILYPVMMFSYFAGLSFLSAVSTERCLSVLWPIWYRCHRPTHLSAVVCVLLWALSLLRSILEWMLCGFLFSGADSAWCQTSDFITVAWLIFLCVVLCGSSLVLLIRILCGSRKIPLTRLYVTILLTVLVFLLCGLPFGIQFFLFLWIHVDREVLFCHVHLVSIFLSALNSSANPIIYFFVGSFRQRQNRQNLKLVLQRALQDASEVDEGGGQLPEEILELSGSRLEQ
MrgX1 ag: human MrgX1 receptor agonism, primary screen; B-score at 10 µM; MrgX1-HEK293 cells, Fluo-4 calcium fluorescence, agonist mode; hits give high values; Q96LB2; 310,000 tested, 0.44% active; AID 588627;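 active = calcium response B-score plate-corrected fluorescence ratio at least 3 library SD, with starting fluorescence B-score inside 5 SD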
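Test system: HEK293 cells stably expressing human MrgX1 receptor; Input: fifteen thousand cells per well; Dosing: compound delivered in addition one of three; Schedule: overnight seeding, then 1 h dark dye loading; Technique: Fluo-4 NW calcium fluorescence; Measure: B-scored fluorescence response ratio; Controls: positive and negative controls per plate.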
MrgX1 antagonist: antagonists of human MrgX1 receptor. Q96LB2. MRGX1-HEK293 calcium flux, Fluo-4, BAM8-22 antagonism; hits give low values. B-score at 10 µM. 310,000 tested, 1.3% active;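 active = calcium-response B-score plate-corrected more than 3 library SD below zero, starting fluorescence within 5 deviations, no agonist response on first addition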;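 also: peak minus trough fluorescence over baseline after final BAM8-22 challenge near maximal dose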
RGS4 block: human RGS4 inhibition. HEK293 M3R/RGS4 inducible, Fluo-4 calcium flux; hits give high values; triggered by carbachol at its EC20. B-score at 10 µM. 310,000 tested, 0.45% active;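 active = B-score, a plate-corrected calcium signal, over three deviations above library mean, with baseline fluorescence within five deviations of library mean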;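 also: RGS4 expression induced by doxycycline in cells with stable M3 receptor; B-score is computed from the integrated fluorescence ratio over baseline after carbachol; higher B-score means a larger calcium signal and so more RGS4 inhibition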
Target sequence (P49798 whole entry, looked up): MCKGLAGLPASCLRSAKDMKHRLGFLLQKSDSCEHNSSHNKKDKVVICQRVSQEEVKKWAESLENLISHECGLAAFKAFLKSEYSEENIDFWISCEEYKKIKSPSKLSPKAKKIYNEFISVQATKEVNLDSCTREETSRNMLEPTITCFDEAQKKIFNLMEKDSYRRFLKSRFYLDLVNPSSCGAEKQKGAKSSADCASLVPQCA
RGS4 act: RGS4 potentiation or activation | HEK293 M3R/inducible RGS4, carbachol calcium flux Fluo4; hits give low values | B-score at 10 µM | 310,000 tested, 0.92% active | AID 463111;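 active = B-score of the integrated calcium signal more than 4 SD below the library mean, with starting fluorescence not abnormally high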;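 also: negative B-score means reduced calcium response which marks RGS4 activation or potentiation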
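Material: M3R-expressing HEK293 line, RGS4 induced by doxycycline | Schedule: Overnight RGS4 induction, 30 min dye load 37 °C, 20 min compound RT | Measured by: Fluo4 fluorescence kinetic imaging of calcium | Read-out: Integrated calcium ratio converted to B score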
MrgX1 PAM conf: human MrgX1 positive allosteric modulation, re-confirmation | MrgX1-HEK293, Fluo-4 calcium fluorescence, FDSS | 1,200 tested, 13% active | shares compounds with MrgX1 allo act | activation (ratio percentage), % at 10 µM;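 active = ratio at least 3 SD above the weak peptide control, stable starting fluorescence, no direct agonism earlier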;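 also: compound followed by low BAM8-22 agonist challenge near EC20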
HEK293 Ca flux: MrgX1 antagonist counter-screen hit in parental HEK293 cells | shares compounds with MrgX1 antagonist | Fluo-4 calcium fluorescence, FDSS | fluorescence ratio F(max-min)/F0 at 10 µM | 4,000 tested, 2% active;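 active = duplicate-averaged calcium fluorescence ratio at least three times the standard deviation of buffer wells, a nonspecific response in parental cells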
HEK293 Ca counter: MrgX1 allosteric activator counter-screen hit in parental HEK293 cells | shares compounds with MrgX1 antagonist | parental HEK293 calcium flux, Fluo-4 fluorescence ratio; hits give high values | fluorescence ratio F(max-min)/F0 at 10 µM | 4,000 tested, 0.4% active | AID 624114;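 active = calcium fluorescence ratio, averaged over duplicates, at least 3 SD of the buffer-well ratio, meaning a nonspecific response in receptor-free cells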;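 also: untransfected parental HEK293 lacking MrgX1 used as counterscreen for MrgX1 allosteric activators; fluorescence change taken during the second addition on a kinetic imager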
HEK293 Ca cntr2: activity in parental HEK293 cells lacking MrgX1 receptor; shares compounds with MrgX1 antagonist; Fluo-4 calcium fluorescence (FDSS); hits give high values; fluorescence ratio F(max-min)/F0 at 10 µM; 4,000 tested, 8.7% active;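 active = calcium fluorescence ratio at least three times the spread of buffer wells, meaning a non-specific response in parental cells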
Numbers stand for hits; . = inactive; / = no result shown. Most compounds without a hit are left out; they make up all but 3.5% or so of the library.

SMILES | MrgX1 allo act | MrgX1 ag | MrgX1 antagonist | RGS4 block | RGS4 act | MrgX1 PAM conf | HEK293 Ca flux | HEK293 Ca counter | HEK293 Ca cntr2
CCOC(=O)C(C(=O)OCC)c1cc(Br)c2noc3c2c1C(=O)c1ccccc1-3 | . | . | . | . | . | / | / | / | /
CCOc1cccc2cc(C(=O)NCc3ccc(F)cc3)c(=N)oc12 | . | . | . | . | . | / | / | / | /
Cc1nc(SCC(=O)Nc2cc(C(N)=O)cc(C(N)=O)c2)c2c(C)c(C)sc2n1 | 13 | . | . | . | . | . | . | . | .
Cc1cc(O)cc(C)c1Cl | 17.3 | . | . | . | . | . | . | . | .
O=C1N/C(=N\S(=O)(=O)Cc2ccccc2)S/C1=C/c1cccc([N+](=O)[O-])c1 | . | . | . | . | . | / | / | / | /
Cc1oc2ccc(O)cc2c1C(=O)c1ccc(F)cc1 | 6.8 | . | . | . | . | . | . | . | .
O=C(c1ccncc1)c1ccc(N2CCN(C3CC(=O)N(Cc4cccs4)C3=O)CC2)cc1 (stereo unspecified) | 6.9 | . | . | . | . | . | . | . | .
CCC(=O)N(Cc1cc2cc(C)c(C)cc2[nH]c1=O)C1CCCCC1 | 7.6 | . | . | . | . | . | . | . | .
COC(=O)c1ccccc1NC(=O)COC(=O)C1CCCCC1 | 8.3 | . | . | . | . | . | . | . | .
C=CCn1c(=O)c(C(=O)Nc2ccccc2S(N)(=O)=O)c(O)c2ccccc21 | 8.39 | . | . | . | . | . | . | . | .
C=CCSc1nnc(-c2ccccc2N=Cc2c(C)[nH]n(-c3ccccc3)c2=O)c(=O)[nH]1 | 8.66 | . | . | . | . | . | . | . | .
CC1(C(=O)OCC(=O)Nc2ccc3ccccc3c2)CC1(Cl)Cl (stereo unspecified) | . | . | . | . | . | / | / | / | /
O=C(Nc1ccccc1N1CCOCC1)c1cccc(NS(=O)(=O)c2ccc(F)c(F)c2)c1 | 11.2 | . | . | . | . | . | . | . | .
COc1ccc(CCn2nnnc2CN2CCN(C(=O)c3ccco3)CC2)cc1OC | . | . | . | . | . | / | / | / | /
CCN(c1ccc(OC)cc1)S(=O)(=O)c1csc(C(N)=O)c1 | . | . | . | . | . | / | / | / | /
Cc1cc(C)n(/N=C/c2cc(Cl)cc(Cl)c2O)c(=O)c1 | 21 | . | . | . | . | . | 0.43 | . | 77
O=C(CSc1nnc(-c2ccc(OC(F)F)cc2)o1)NCc1cccs1 | 7.48 | . | . | . | . | . | . | . | .
Nc1ccc(-c2nc3ccccc3o2)cc1 | . | . | . | . | . | / | / | / | /
CC1(C)Cc2c(C#N)c(NCc3ccco3)nc(-c3ccco3)c2CO1 | . | . | . | . | . | / | / | / | /
CC(NC(=O)c1ccccc1)C(=O)N/N=C/c1ccco1 (stereo unspecified) | . | . | . | . | . | / | / | / | /
O=C(CC(Nc1ccc(F)cc1)c1ccccc1)c1ccccc1 (stereo unspecified) | . | . | . | . | . | / | / | / | /
Cc1ccc2nc(-c3cccc(Br)c3)cc(C(=O)NC3=NCCS3)c2c1 | 31 | . | . | . | . | . | . | . | .
CCOc1ccc(S(=O)(=O)n2nc(C)c(S(=O)(=O)N3CCOCC3)c2C)cc1 | . | . | . | . | . | / | / | / | /
Cc1c(NC(=O)COc2ccc3ccccc3c2)c(=O)n(-c2ccccc2)n1C | . | . | . | . | . | / | / | / | /
Cc1cccc2cc3ccccc3nc12 | 9.15 | . | . | . | . | . | . | . | .
SMILES | MrgX1 allo act | MrgX1 ag | MrgX1 antagonist | RGS4 block | RGS4 act | MrgX1 PAM conf | HEK293 Ca flux | HEK293 Ca counter | HEK293 Ca cntr2
Cc1c(Cc2ccccc2)c(=O)oc2cc(OC(C)C(=O)NCC3CCC(C(=O)O)CC3)c(Cl)cc12 (stereo unspecified) | . | . | . | . | . | / | / | / | /
CC1(C)CC(=O)c2sc(NS(=O)(=O)c3ccc(F)cc3)nc2C1 | 31 | . | . | . | . | 6.6% | . | . | .
O=C(CNC(=O)c1ccc(Br)o1)NCc1cccc(Cl)c1 | . | . | . | . | . | / | / | / | /
CC1C(=O)N(Cc2ccccc2F)c2ccccc2N1C(=O)c1c(F)cccc1F (stereo unspecified) | 9 | . | . | . | . | . | . | . | .
O=C(Nc1ccccc1F)Nc1ccccc1F | 7.2 | . | . | . | . | . | . | . | .
COC(=O)c1[nH]c2ccc(C)cc2c1NC(=O)CN1CCC(C)CC1 | 7.84 | . | . | . | . | . | . | . | .
O=C(CCc1nc(-c2ccccc2)c(-c2ccccc2)o1)OCc1ccc(Cl)cc1 | . | . | . | . | . | / | / | / | /
CCc1nc2ccc(C(=O)N(C)CC(=O)Nc3ccc(Cl)c(C(F)(F)F)c3)cc2nc1CC | 14 | . | . | . | . | . | . | . | .
CC(C)CNc1ncnc2c1cnn2Cc1ccccc1Cl | 10 | . | . | . | . | . | . | . | .
Cc1nc2ccc(NC(=O)Cc3ccc(Br)cc3)cc2s1 | . | . | . | . | . | / | / | / | /
Cc1ccc(Cl)c(OCC(=O)Nc2cccnc2)c1 | . | . | . | . | . | / | / | / | /
COc1ccc(CNc2ccccc2)cc1Br | 9.4 | . | . | . | . | . | . | . | .
CCCCCCCCN1[C@@H](CC(=O)OC)c2cc(F)ccc2S1(=O)=O | . | . | . | . | . | / | / | / | /
CCN(CC(=O)NCc1ccc(F)cc1)CC(O)COCc1cccc(OC)c1 (stereo unspecified) | . | . | . | . | . | / | / | / | /
O=C(Cn1c(NCCO)nc2ccccc21)c1ccccc1 | 7.3 | . | . | . | . | . | . | . | .
Cc1cc(C(=O)N2CCCC(N3CCN(c4cccc(Cl)c4)CC3)C2)nc(C)n1 (stereo unspecified) | . | . | . | . | . | / | / | / | /
Cc1cc(NC(=O)CSc2nnc(C)o2)no1 | . | . | . | . | . | / | / | / | /
CCOc1ncccc1C(=O)NCc1ccc(C)cc1 | 7.17 | . | . | . | . | . | . | . | .
Cc1cc(F)ccc1NC(=O)c1cccnc1 | . | . | . | . | . | / | / | / | /
CC(NC(=O)COc1ccccc1Cl)c1ccccc1 (stereo unspecified) | 7.16 | . | . | . | . | . | . | . | .
CCc1cccc(C)c1NC(=S)N(Cc1cccnc1)Cc1ccco1 | . | . | . | . | . | / | / | / | /
COC(=O)c1ccccc1NC(=S)NC(=O)C1CCCCC1 | 7.5 | . | . | . | . | . | . | . | .
O=C(Nc1ccc(Cl)c(Cl)c1)c1ccccc1 | 8 | . | . | / | / | . | . | . | .
